# Experimental data from ChEMBL document CHEMBL1156484, “Hot spots in prion protein for pathogenic conversion” (Proc Natl Acad Sci U S A, 2007).
# Active and inactive are the calls of the source. The rule behind the calls is not given here.
# Assays:
# [1] = Cytotoxicity against mouse GT1-7 cells at 1 uM; assay type: cell-based; details: gt1-7, 1 µM
# cells [2] = assay type: functional, cell-based; details: Mus musculus, GT1-7
# Mus musculus [3] = species on record: Mus musculus; assay: Binding affinity to recombinant mouse cellular form PrP (23-231)
# Mus musculus [4] = assay: Survival of intraventricularly dosed mouse infected with human transmissible spongiform encephalopathies agent Fukuoka1 at 250 ug/kg, after 70 to 98 days post-infection; assay type: functional
# Outline: (§1)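 4-week-old male ddY mice inoculated in the right temporal lobe with 20 μl of 10% FK-1 (Fukuoka-1) infected brain homogenate. Drug in 5% glucose/saline (10 mg/ml stock, 0.2-μm filtered) given at 250 μg/kg per day by intraventricular osmotic-pump infusion over the stated d.p.i. window. Vehicle-only controls. Mice examined daily for neurological signs; survival analysed by Kaplan–Meier.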
# GT1-7 = assay: Effect on cellular form PrP expression in mouse GT1-7 cells; assay type: functional, cell-based
# Outline: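 Uninfected GT1-7 mouse neuronal cells (~2 × 10^5 per well) treated 15 h after plating, from 100 mM DMSO stocks diluted in medium (solvent control 0.1%), for 72 h. Lysates in Triton X-100/DOC buffer, normalized to 2 mg protein/ml. PrPC detected by Western blot with SAF32 antibody and ECL, then scanned.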
# Mus musculus [5] = species on record: Mus musculus; assay: Stabilization of recombinant mouse cellular form PrP (23-231) conformation at 10 uM
# Mus musculus [6] = assay: Survival of intraventricularly dosed mouse infected with human transmissible spongiform encephalopathies agent Fukuoka1 at 250 ug/kg, after 42 to 70 days post-infection; assay type: functional; outline: as §1
# cells [7] = assay type: functional, cell-based; details: Mus musculus, GT1-7, 72 h
SMILES,Activity [1],IC50 (cells [2]),also measured
O=C(CCl)Nc1ccc(Cc2ccc(NC(=O)CCl)cc2)cc1,Toxic,> 100 µM,
O=C(c1cccc(I)c1)c1cccc(I)c1,Toxic,> 100 µM,
O=C(Nc1ccc(I)cc1C(=O)O)c1ccc(Cl)cc1,Toxic,> 100 µM,
COc1ccc(NC(=O)c2cc(Br)ccc2I)cc1Cl,Toxic,> 100 µM,
O=C(CN1CCCC1)Nc1ccc(Cc2ccc(NC(=O)CN3CCCC3)cc2)cc1,,,Activity (Mus musculus [3]): 3.9 ×10⁻⁶ M; Survival (Mus musculus [4]): 141.5 days; Activity (GT1-7): inactive; Activity (Mus musculus [5]): Stable; Survival (Mus musculus [6]): 132.3 days; IC50 (cells [7]): 1.35 µM
Cc1ccc(C(=O)Nc2cccc([N+](=O)[O-])c2C)cc1I,Toxic,> 100 µM,
CC(=O)CC(=O)Nc1ccc(Cc2ccc(NC(=O)CC(C)=O)cc2)cc1,Toxic,> 100 µM,
CC1CCCN(C(=O)Nc2ccc(Cc3ccc(NC(=O)N4CCCC(C)C4)cc3)cc2)C1 (configuration not stated),Toxic,> 100 µM,
O=C1C=CC(=O)N1c1ccc(Cc2ccc(N3C(=O)C=CC3=O)c(Cl)c2)cc1Cl,Toxic,> 100 µM,
CCN(CCO)CCNc1ccc(C)c2sc3ccccc3c(=O)c12,Toxic,> 100 µM,
C=CCSC1=N/C(=C\c2ccccc2Br)C(=O)S1,Toxic,> 100 µM,
O=C1C=CC(=O)N1c1ccc(Cc2ccc(N3C(=O)C=CC3=O)cc2)cc1,Toxic,> 100 µM,
O=C(Nc1cc(Cl)c(Cl)cc1Cl)Nc1cc(Cl)c(Cl)cc1Cl,Toxic,> 100 µM,
COc1ccccc1C(=O)c1c(C(=O)O)ccc2ccccc12,Toxic,> 100 µM,
O=S(=O)(c1cc(Cl)cc(Br)c1O)c1cc(Cl)cc(Br)c1O,Toxic,> 100 µM,
COc1ccc(C(=O)c2ccc(Br)c([N+](=O)[O-])c2)cc1C,Toxic,> 100 µM,
CC(=O)Nc1ccc(Cc2ccc(NC(C)=O)cc2)cc1,Toxic,> 100 µM,
Cc1nc2c(n1CCO)C(=O)c1nc(C)n(CCO)c1C2=O,Toxic,> 100 µM,
COc1ccc(C(=O)N=C2C=C(Br)C(=O)C(Br)=C2)cc1,Toxic,> 100 µM,
O=C(CN1CCCCC1)Nc1ccc(Cc2ccc(NC(=O)CN3CCCCC3)cc2)cc1,Toxic,> 100 µM,
Cc1ccc(S(=O)(=O)Nc2ccccc2N(C)S(=O)(=O)c2ccc(C)cc2)cc1,Toxic,> 100 µM,
O=C(Nc1ccc(Cc2ccc(NC(=O)C(Cl)(Cl)Cl)cc2)cc1)C(Cl)(Cl)Cl,Toxic,> 100 µM,

SMILES,Activity [1],IC50 (cells [2]),also measured
CS(=O)(=O)O[C@H]1C[C@H](n2cc(F)c(=O)[nH]c2=O)O[C@@H]1CO,Toxic,> 100 µM,
Cc1sc(C(O)c2sc(C)c(C)c2I)c(I)c1C,Toxic,> 100 µM,
O=C(c1ccc(I)c([N+](=O)[O-])c1)c1ccc(I)c([N+](=O)[O-])c1,Toxic,> 100 µM,
C=CCc1cc(/C=C2/C(=O)NC(=S)N(CC=C)C2=O)cc(OC)c1O,Toxic,> 100 µM,
O=C(Nc1ccc(NC(=O)c2cccc3ccccc23)cc1)c1cccc2ccccc12,Toxic,> 100 µM,
O=C(N/N=C/c1cc(Cl)cc(Cl)c1O)c1cccc(I)c1,Toxic,> 100 µM,
Cc1ccc(N2C(=O)c3ccc(C(=O)OCC(C)C)cc3C2=O)cc1Cl,Toxic,> 100 µM,
Cc1c(NC(=O)c2cccc(I)c2)ccc([N+](=O)[O-])c1C,Toxic,> 100 µM,
CC(=O)[C@H]1CC[C@H]2[C@@H]3C[C@H](O)[C@@H]4C[C@H](O)CC[C@]4(C)[C@H]3CC[C@]12C,Toxic,> 100 µM,
COc1ccc(C(=O)NNC(=O)c2ccc(OC)c(I)c2)cc1Br,Toxic,> 100 µM,
O=C(Nc1ccc2ccccc2c1)c1cccc(C(=O)Nc2ccc3ccccc3c2)c1,Toxic,> 100 µM,
C[C@]12CCC(=O)C=C1CC[C@@H]1[C@@H]2[C@@H](O)C[C@@]2(C)[C@H]1CC[C@]2(O)C(=O)COC(=O)CCC(=O)O [HYDROCORTISONE HEMISUCCINATE ANHYDROUS],Toxic,> 100 µM,
O=C(O)c1ccc(C(=O)O)c(C(=O)Nc2ccc3c(c2)-c2ccccc2C3)c1,Toxic,> 100 µM,
O=C(Nc1ccc(Cc2ccc(NC(=O)c3cccc([N+](=O)[O-])c3)cc2)cc1)c1cccc([N+](=O)[O-])c1,Toxic,> 100 µM,
O=C(Nc1ccc(I)cc1)c1ccccc1I,Toxic,> 100 µM,
CCCCOC(=O)c1ccc2c(c1)C(=O)N(c1ccc(Oc3ccccc3)cc1)C2=O,Toxic,> 100 µM,
O=C(CN1CCOCC1)Nc1ccc(Cc2ccc(NC(=O)CN3CCOCC3)cc2)cc1,Toxic,> 100 µM,
CCCCOC(=O)c1ccc(NC(=O)Nc2cc(C)ccc2C)cc1,Toxic,> 100 µM,
O=c1n(S(=O)(=O)c2ccc(Cl)cc2)c2ccccc2n1S(=O)(=O)c1ccc(Cl)cc1,Toxic,> 100 µM,
O=C(O)/C=C/C(=O)Nc1ccc(Cc2ccc(NC(=O)/C=C/C(=O)O)cc2)cc1,Toxic,> 100 µM,
O=C(Nc1ccc(I)cc1)c1cccc(I)c1,Toxic,> 100 µM,
Cc1ccc(N2C(=O)c3ccc(C(=O)OCC(C)C)cc3C2=O)cc1C,Toxic,> 100 µM,
